Measurements reported in ChEMBL document CHEMBL3576792, “Enhancement of antibiotic activity against multidrug-resistant bacteria by the efflux pump inhibitor 3,4-dibromopyrrole-2,5-dione isolated from a Pseudoalteromonas sp” (J Nat Prod, 2015).
In brackets after ≈: the same amount, converted by molar mass. Activity calls are given as the source filed them. The calls are words filed in the database; no cut-off is given here. Residues, ends and D or L forms follow the SMILES beside them. *: point of attachment. βNA = c1ccc2cc(N*)ccc2c1

Tests used:
Escherichia coli [1] = assay: Antibacterial activity against Escherichia coli transformed with plasmid carrying MG1655 deltaBC/pXYM by p-iodonitrotetrazolium chloride colorimetric assay; type: functional
Method in brief: (§1)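 Two-fold broth microdilution in Mueller-Hinton broth, read by p-iodonitrotetrazolium chloride colorimetric assay. MIC is the lowest concentration giving no visible growth. MG1655 ΔacrB ΔtolC strains carrying pABM or pXYM were always cultured with 100 μg/mL ampicillin and 1 mM IPTG. Medium, inoculum and 1% DMSO (final) served as negative control.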

Escherichia coli [2] = assay: Antibacterial activity against Escherichia coli AG102 overexpressing AcrAB-TolC by p-iodonitrotetrazolium chloride colorimetric assay; type: functional; method in brief: as §1
Escherichia coli [3] = assay: Antibacterial activity against Escherichia coli transformed with plasmid carrying MG1655 deltaBC/pABM by p-iodonitrotetrazolium chloride colorimetric assay; type: functional; method in brief: as §1
Escherichia coli [4] = assay: Inhibition of AcrAB-TolC pump in Escherichia coli AG100 assessed as increase in intracellular H33342 fluorescence at 15.6 ug/ml after 60 mins by efflux inhibition assay; type: cell-based
Method in brief: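 AG100 (wild-type K-12) or AG100A (ΔacrAB) cells were grown in Luria broth at 37 °C and 200 rpm to OD600 1.0, PBS-washed and diluted to OD600 0.3. Cells took up 2.5 μM Hoechst 33342 with 22 mM glucose at 37 °C for about 30 min, then compound (0.06–64 μg/mL) or PAβN (15.6 μg/mL) was added. Fluorescence (Ex 350/Em 460 nm) was followed for 60 min and corrected for background. The last four time points were compared to dye-only control by ANOVA with Dunnett's test, run in duplicate.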

Row | Compound | MIC (Escherichia coli [1]) [µg/mL] | MIC (Escherichia coli [2]) [µg/mL] | MIC (Escherichia coli [3]) [µg/mL] | inhibition (Escherichia coli [4])
1 | NC[C@H]1O[C@H](O[C@H]2[C@H](O)[C@@H](O[C@H]3O[C@H](CO)[C@@H](O)[C@H](N)[C@H]3O)[C@H](N)C[C@@H]2N)[C@H](O)[C@@H](O)[C@@H]1O [KANAMYCIN] | 0.25 (≈ 0.516 µM) | 16 (≈ 33 µM) | 2 (≈ 4.13 µM) | 
2 | CN(C)[C@@H]1C(O)=C(C(N)=O)C(=O)[C@@]2(O)C(O)=C3C(=O)c4c(O)cccc4[C@@](C)(O)[C@H]3C[C@@H]12 [TETRACYCLINE] | 0.25 (≈ 0.563 µM) | 8 (≈ 18 µM) | 2 (≈ 4.5 µM) | 
3 | N=C(N)NCCC[C@H](NC(=O)[C@@H](N)Cc1ccccc1)C(=O)Nc1ccc2ccccc2c1 (H-Phe-Arg-βNA) |  |  |  | Active
4 | CCN1CCN(C(=O)N[C@@H](C(=O)N[C@@H]2C(=O)N3[C@@H]2SC(C)(C)[C@@H]3C(=O)O)c2ccccc2)C(=O)C1=O [PIPERACILLIN] | 512 (≈ 989 µM) | 4 (≈ 7.73 µM) | > 512 | 
5 | Cc1onc(-c2ccccc2)c1C(=O)N[C@@H]1C(=O)N2[C@@H]1SC(C)(C)[C@@H]2C(=O)O [OXACILLIN] | > 1300 | > 650 | > 1300 | 
6 | C[C@H]1COc2c(N3CCN(C)CC3)c(F)cc3c(=O)c(C(=O)O)cn1c23.C[C@H]1COc2c(N3CCN(C)CC3)c(F)cc3c(=O)c(C(=O)O)cn1c23.O [LEVOFLOXACIN] | 0.13 | 0.13 | 0.13 | 
7 | O=C(N[C@H](CO)[C@H](O)c1ccc([N+](=O)[O-])cc1)C(Cl)Cl [CHLORAMPHENICOL] | 0.75 (≈ 2.32 µM) | 24 (≈ 74.3 µM) | 24 (≈ 74.3 µM) | 
8 | CC[C@H]1OC(=O)[C@H](C)[C@@H](O[C@H]2C[C@@](C)(OC)[C@@H](O)[C@H](C)O2)[C@H](C)[C@@H](O[C@@H]2O[C@H](C)C[C@H](N(C)C)[C@H]2O)[C@](C)(O)C[C@@H](C)C(=O)[C@H](C)[C@@H](O)[C@]1(C)O [ERYTHROMYCIN] | 32 (≈ 43.6 µM) | 128 (≈ 174 µM) | 32 (≈ 43.6 µM) | 
9 | O=C(O)c1cn(C2CC2)c2cc(N3CCNCC3)c(F)cc2c1=O [CIPROFLOXACIN] |  | 0.13 (≈ 0.392 µM) |  | 
